In the library only some 2.6% were active in any assay of this set; here they are far more common.
OXTR potentiate: potentiators of human oxytocin receptor. P30559. CHO-OTR cells, Fluo-8 calcium fluorescence, potentiator mode; 0% = oxytocin EC15, 100% = EC100. activation, % at 3 µM. actives 0.061% (n = 320,000). AID 2445;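 active = activation above that plate's cutoff, the mean activation of tested compounds plus 3 SD, cut at about 6.6% in these data, passing the limit was not always enough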
Target sequence (P30559 whole entry, looked up): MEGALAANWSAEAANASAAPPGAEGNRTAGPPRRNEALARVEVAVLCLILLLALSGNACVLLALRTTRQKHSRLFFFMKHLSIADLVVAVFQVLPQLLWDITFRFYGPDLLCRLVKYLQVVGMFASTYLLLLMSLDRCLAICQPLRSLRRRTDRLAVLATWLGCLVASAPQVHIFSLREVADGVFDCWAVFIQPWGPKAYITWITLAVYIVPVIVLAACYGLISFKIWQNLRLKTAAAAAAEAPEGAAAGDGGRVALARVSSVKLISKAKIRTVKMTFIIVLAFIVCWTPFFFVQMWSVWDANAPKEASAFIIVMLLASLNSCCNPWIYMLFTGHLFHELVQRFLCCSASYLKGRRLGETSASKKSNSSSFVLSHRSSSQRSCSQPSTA
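test system = CHO-OTR cells, human receptor | compound = single-point 3.0 µM | schedule = 6 min compound pre-incubation at room temperature, 100 s kinetic read | signal = Fluo-8 no-wash calcium dye fluorescence, excitation 470-495 nm, emission 515-575 nm | repeats = single well per compound, singlicate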
CHO parental Ca: signal in parental CHO cells, OX1R antagonist counter-screen. parental CHO-K1, ATP-induced calcium, Fluo-8 fluorescence. inhibition, % at 5.6 µM. actives 0.63% (n = 330,000);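 active = inhibition above that plate's mean sample inhibition plus 3 SD, cut at about 26% in these data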
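Test system: parental CHO cells; detection: calcium-sensitive Fluo-8 fluorescence; evaluation: percent inhibition of calcium signal; also added: ATP as calcium-mobilizing challenge; repeats: one well per compound; control set: ATP-challenged DMSO wells low, unchallenged DMSO wells high; compound: single nominal dose of 5.6 µM per compound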
OX1R antag-1: antagonists of human orexin 1 receptor (OX1R); inhibition, % at 6.6 µM; OX1R-expressing cells, FRET antagonist read-out; actives 1.8% (n = 330,000); O43613; in the data active = inhibition mostly above about 38%, no sharp cut-off; inactive = mostly below about 40%
V1R ag counter: activates human V1a receptor in oxytocin agonist counter-screen | CHO-V1R cells, Fluo-8 calcium fluorescence, agonist mode; 0% DMSO, 100% 3 nM vasopressin | AID 2797 | activation, % at 3 µM | actives 0.25% (n = 320,000);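 active = activation above the mean activation of all tested compounds plus 3 SD, per screening run, cut at about 20% in these data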;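 note: signal is peak over basal fluorescence ratio across a 100 second FLIPR read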
OX1R antag-2: blocks the human orexin 1 receptor; O43613; CHO/OX1R cells, Fluo-8 calcium fluorescence, orexin A; inhibition, % at 5 µM; actives 0.43% (n = 330,000); AID 434989;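 active = inhibition above its plate's threshold, mean inhibition of all tested compounds on the plate plus 3 SD, cut at about 37% in these data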
OXTR agonist: agonists of human oxytocin receptor; CHO-OTR cells, Fluo-8 calcium fluorescence; normalized: DMSO 0%, oxytocin 100%; activation, % at 3 µM; actives 0.32% (n = 320,000); AID 2435;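 active = activation above the mean of all tested compounds plus 3 SD, cutoff set per screening run, cut at about 20% in these data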;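 note: peak over basal fluorescence ratio from a 100 s FLIPR kinetic read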
Large screens that a line does not name were inactive.

O=C(CN1CCOCC1)NNc1c2ccccc2nc2ccccc12	none
S=c1[nH]nc(Cc2c[nH]c3ccccc23)o1	none
CCOC(=O)CC1CCCCN1C(=O)c1cc(COc2cccc3cnccc23)on1 (centres undefined)	CHO parental Ca 53.2, OX1R antag-1 48.0
O=C(Nc1nnc(C2=COCCO2)o1)c1ccc([N+](=O)[O-])cc1	OX1R antag-1 52
CNC(=O)N(O)C1N(/N=C/c2c(F)cccc2Cl)C(=S)SC1(C)C (centres undefined)	none
Cc1ccc(CN(C)C(=O)COC(=O)CSc2ccc([N+](=O)[O-])cc2)cc1	none
COc1ccc(NS(=O)(=O)c2ccc(C(=O)N3CCCCCC3)cc2)cc1	V1R ag counter 24, OXTR agonist 27
CCN(CC(=O)Nc1c(F)cccc1F)C(=O)/C=C/c1ccc(Br)s1	none
CCN(CC)C(=O)CSc1nc(-c2cccs2)cc(-c2cccs2)c1C#N	CHO parental Ca 58.0
CCOc1ccc(C(=O)OCC(=O)Nc2ccc(SC(F)F)cc2)cc1OCC	CHO parental Ca 25
CCC(C)Sc1cccc(-c2nc3ccc(C)cn3c2NCc2ccccc2)c1 (centres undefined)	CHO parental Ca 49.2, OX1R antag-2 61.5
CC(C)(C)c1ccc(CSc2ccc(S(=O)(=O)N3CCOCC3)cn2)cc1	none
CCC1CCC2(CC1)NC(=O)N(CC(=O)N1CCc3ccccc31)C2=O (centres undefined)	none
CN(C)S(=O)(=O)c1cc(NC(=O)Cn2ccsc2=N)ccc1Cl	none
N#CCCn1nc(-c2ccccc2)cc1Nc1ccccc1NC(=O)C(F)(F)F	none
COCC(C)NC(=O)c1cc2cccc([N+](=O)[O-])c2[nH]1 (centres undefined)	none
Cc1ccc(CN2CCCN(Cc3c(F)cccc3Cl)S2(=O)=O)cc1	none
N#C/C(=C/c1ccc(-c2ccc(S(N)(=O)=O)cc2)o1)c1nc2ccccc2s1	CHO parental Ca 64.3, V1R ag counter 50.7, OX1R antag-2 80.5, OXTR agonist 37.9
Cc1ccnc(NC(=O)c2ccc(S(=O)(=O)N3CCC(C)CC3)cc2)c1	none
COc1ccc(CC(=O)NC(=S)Nc2cccc(CO)c2)cc1	V1R ag counter 27.2, OXTR agonist 28.1
CN(C(=O)CSc1nnc(CN2CCCC2)n1Cc1ccccc1)c1ccccc1	none
CCCn1c(SCC(=O)N(C)CC(=O)Nc2ccc(Cl)cc2)n[nH]c1=O	none
O=C(CSc1ccccc1)N1CCc2ccccc21	none
O=C(Cc1cccs1)N=Nc1c(O)[nH]c2ccccc12	none
Cc1ccc(Cn2c(=N)c(C(=O)NC3CCCCC3)cc3c(=O)n4ccccc4nc32)cc1	none
Cc1cn2c(N)c(/C=C3\C=Nc4ccccc43)c(=O)nc2s1	OX1R antag-1 45.0
CCn1c(CCNC(=O)c2ccc(Cl)c(Cl)c2)nnc1SCCOc1ccc(OC)cc1	OX1R antag-1 40.8
COC(=O)C(Cc1ccc(OC(=O)c2ccc(C(F)(F)F)cc2)cc1)N1Cc2ccccc2C1=O (centres undefined)	CHO parental Ca 40
COC(=O)c1ccccc1NC(=O)COc1ccccc1	OX1R antag-1 41
CCOC(=O)N1CCN(C(=O)c2ccc(S(=O)(=O)Nc3ccccc3)cc2)CC1	none
CCn1c2ccccc2c2nnc(SCc3ccccc3)nc21	CHO parental Ca 32
Cc1ccc(S(=O)(=O)Oc2ccc(/C=N/NC(=O)c3nn(C)cc3[N+](=O)[O-])cc2)cc1	none
CCOC(=O)c1c(NC(C)=O)sc2c1CCN(Cc1ccccc1)C2	none
Cc1cccc(NC(=O)CSCC(=O)N(C)Cc2c(F)cccc2Cl)c1	none
COc1ccc(C(=O)C[n+]2ccc(-c3nnc4n3CCCCC4)cc2)cc1	OX1R antag-1 44
O=C(COc1ccc(Cl)cc1Cl)c1ccc[nH]1	none
C(=N\Nc1nc2ccccc2s1)/c1ccccn1	OX1R antag-1 60
NC(=O)c1ccsc1NC(=O)COC(=O)CSc1ccc(Cl)cc1	CHO parental Ca 42, OX1R antag-2 45
CSc1nc(N)nc(SCC(=O)Nc2ccc(Cl)cc2)c1C#N	none
COc1ccc(C(=O)NNC(=S)NC(=O)c2cc(-c3ccccc3)nc3ccccc23)cc1	V1R ag counter 28, OXTR agonist 35
CCCCNc1c(-c2cccc(-c3ccc(OC)cc3)c2)nc2ccc(C)cn12	CHO parental Ca 74, OX1R antag-2 46
Cc1ccc(-n2c(C)nn(Cc3ccc([N+](=O)[O-])cc3)c2=O)cc1	none
CN(Cc1ccccc1)C(=O)COC(=O)c1cc2ccccc2oc1=O	OX1R antag-1 28.0
CCOC(=O)C1(Cc2ccc(OC)cc2)CCN(C(=O)CN2CCCCC2=O)CC1	none
CCOC(=O)c1nc2c(=O)n(C)c(=O)n(C)c2n(C)c1=O	OX1R antag-1 48
Cc1cc(=O)oc2cc(OC(C)C(=O)NC3(C#N)CCCCC3)ccc12 (centres undefined)	none
COc1ccc(NC(=O)Cn2nc(C(=O)O)c3ccccc3c2=O)cc1Cl	none
COc1ccc(Oc2c(Cl)cnn(-c3ccc(Cl)c(Cl)c3)c2=O)cc1	CHO parental Ca 52
CSc1ccc(C(=O)C2CCCN(S(=O)(=O)N(C)C)C2)cc1 (centres undefined)	none
CCN(CC(=O)Nc1ccccc1C(F)(F)F)C(=O)CCc1nc2sc3c(c2c(=O)[nH]1)CCCC3	OX1R antag-1 42
CCc1ccccc1NC(=O)CCc1c(C)nc(SC)nc1C	none
N=c1n(Cc2ccc(Cl)cc2)c2ccccc2n1CC(O)COc1ccccc1 (centres undefined)	CHO parental Ca 72, V1R ag counter 25, OX1R antag-2 75, OXTR agonist 37
CCc1nn(CCCC(=O)N2CCN(c3cccc(C)c3C)CC2)c(=O)c2cc3occc3n12	none
Cc1csc(=O)n1CCC(=O)OCC(=O)Nc1cc(Cl)ccc1[N+](=O)[O-]	OX1R antag-1 52.8
CCOC(=O)/C(C#N)=C/c1c[nH]c2ccccc12	OX1R antag-1 51
NS(=O)(=O)c1ccc(N/N=C/c2ccc(C(=O)O)cc2)c([N+](=O)[O-])c1	OX1R antag-1 50
CN1/C(=C\C=C2/SC(=S)N(CC(=O)O)C2=O)C(C)(C)c2ccccc21	CHO parental Ca 69, V1R ag counter 148, OX1R antag-2 77, OXTR agonist 111
CCOC(=O)c1cnc(-n2nc(C)cc2C)nc1NC1CCCC1	CHO parental Ca 43, OX1R antag-2 59
N#CC1=C(N)OC2=C(CC/C2=C\c2ccccc2)C1c1ccccc1 (centres undefined)	V1R ag counter 26.0, OXTR agonist 28.0
COc1cccc(Cn2c(N)c(C#N)c3nc4ccccc4nc32)c1OC	OX1R antag-1 46.3
COc1ccccc1NC(=O)C1CC(C(C)C)OC1=O (centres undefined)	none
CC(=O)Nc1ccc(NC(=O)COC(=O)c2ccc([N+](=O)[O-])o2)cc1	OX1R antag-1 37
COC(=O)CSc1nc2c(c(-c3ccco3)c1C#N)CCCC2	none

Screens: PubChem BioAssay, The Scripps Research Institute Molecular Screening Center
